The text below walks through data of ChEMBL document CHEMBL5705891, “Small-molecule kinase inhibitors provide insight into Mps1 cell cycle function” (Nat Chem Biol, 2010).

As a reminder, the Kd is the equilibrium constant for the complex coming apart.

The source made the active and inactive calls. The calls are words filed in the database; no cut-off is given here.

The subject of assay [1] is UTRM10. The assay is described as follows: Reversal of Paclitaxel-induced mitotic arrest in UTRM10 cells (unknown origin) by immunoblot analysis. The class given is functional, cell-based. (A western blot detects proteins with antibodies after separation by electrophoresis.)
The target in assay [2] is T1, Serine/threonine-protein kinase PLK4 (Homo sapiens) (UniProt O00444).
T1 sequence (whole entry): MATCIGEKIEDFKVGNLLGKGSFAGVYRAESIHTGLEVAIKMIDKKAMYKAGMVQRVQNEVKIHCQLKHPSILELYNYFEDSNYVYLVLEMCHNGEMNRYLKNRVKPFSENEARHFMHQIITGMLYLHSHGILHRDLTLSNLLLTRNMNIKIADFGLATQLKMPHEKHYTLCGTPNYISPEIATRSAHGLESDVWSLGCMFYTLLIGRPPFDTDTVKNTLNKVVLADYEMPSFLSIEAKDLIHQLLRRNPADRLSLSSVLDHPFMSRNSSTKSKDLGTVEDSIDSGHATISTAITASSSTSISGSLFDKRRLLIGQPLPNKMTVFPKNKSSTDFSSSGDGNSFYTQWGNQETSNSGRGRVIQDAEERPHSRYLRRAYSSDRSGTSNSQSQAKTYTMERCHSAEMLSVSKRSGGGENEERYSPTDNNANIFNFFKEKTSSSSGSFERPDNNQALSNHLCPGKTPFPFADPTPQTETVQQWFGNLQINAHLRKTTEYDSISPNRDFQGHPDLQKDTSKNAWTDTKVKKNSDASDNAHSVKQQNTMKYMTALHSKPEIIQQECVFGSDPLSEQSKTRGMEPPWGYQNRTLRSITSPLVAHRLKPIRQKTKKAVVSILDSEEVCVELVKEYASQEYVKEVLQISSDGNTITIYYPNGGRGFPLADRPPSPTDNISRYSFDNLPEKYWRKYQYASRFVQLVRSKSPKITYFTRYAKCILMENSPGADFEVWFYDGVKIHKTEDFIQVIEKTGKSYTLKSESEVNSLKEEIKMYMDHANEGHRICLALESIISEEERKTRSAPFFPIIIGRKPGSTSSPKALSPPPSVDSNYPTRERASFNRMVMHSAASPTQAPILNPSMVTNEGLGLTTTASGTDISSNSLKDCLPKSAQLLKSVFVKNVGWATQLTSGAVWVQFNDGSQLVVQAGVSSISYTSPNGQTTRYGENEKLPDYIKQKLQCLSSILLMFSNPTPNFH
The assay is described as follows: Induction of Plk4 in human U2OS cells assessed as increase in cell populations with extra centrosomes by centrin staining based analysis relative to control. To be noted: filed as activator. Summed up: (§1)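 U2OS cells with doxycycline-inducible Plk4 were induced with doxycycline (2 μg·ml⁻¹) or given DMSO. Metaphase spindles carrying more than 2 centrosomes were counted by centrin staining (~300 spindles), and spindle polarity was followed by centrin/α-tubulin/DNA immunofluorescence.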

The subject of assay [3] is U2OS. The assay is described as follows: Induction of extra centrosomes in cell populations of thymidine-treated human U2OS cells expressing H2B-GFP and Plk4 overexpression assessed as fold delay in anaphase onset measured for 30 mins by time lapse imaging analysis relative to control. The note with it: 0.5 h. Format: functional. In a few lines:
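Doxycycline-inducible Plk4 U2OS cells expressing H2B-GFP were blocked with thymidine for 18 hrs and released into doxycycline (2 μg·ml⁻¹) for 10 hrs. A second 18-hr thymidine block followed, then release for 6 hrs before 5 μM inhibitor, with or without Plk4 induction. Cells were imaged by time-lapse at 37°C, 5% CO₂, timed from NEBD, and bipolar versus multipolar anaphases were scored. Values are mean ± SD of 3 independent experiments.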

Assay [4] concerns the target T1, Serine/threonine-protein kinase PLK4 (Homo sapiens). The assay is described as follows: Induction of Plk4 in human U2OS cells assessed as resolution of metaphase multipolar spindles into bipolar spindles in anaphase in cell populations with extra centrosomes by centrin staining based analysis. The note with it: filed as activator. In a few lines: as §1
Assay [5] has as its system UTRM10. The assay is described as follows: Effect on thymidine-treated UTRM10 cells (unknown origin) with Mps1-/- incubated for 24 to 72 hrs by immunoblot analysis. Format: functional, cell-based. To be noted: time lower 24.0 hrs, time upper […].
Assay [6] has as its target T1, Serine/threonine-protein kinase PLK4 (Homo sapiens). The assay is described as follows: Induction of Plk4 in human U2OS cells assessed as bipolar cell division of cell populations with extra centrosomes by centrin staining based analysis. The note with it: filed as activator. In a few lines: as §1
In assay [7] the target is Serine/threonine-protein kinase PLK4 (Homo sapiens, UniProt O00444). The assay is described as follows: Binding affinity to PLK4 (unknown origin) assessed as dissociation constant by Ambit kinase binding assay.
Assay [8] deals with Receptor-type tyrosine-protein kinase FLT3 (Homo sapiens) (UniProt P36888). The assay is described as follows: Inhibition of FLT3 (unknown origin) assessed as residual enzyme activity at 10 uM by Ambit kinase binding assay relative to control.
For assay [9], the system named is U2OS. The assay is described as follows: Reversal of s-trityl cysteine-induced mitotic arrest in human U2OS cells assessed as Ser10 phosphorylated Histone H3-positive 4c population at 10 uM incubated for 16 hrs by flow cytometry (reference value: 50 %). Format: functional. For orientation: Flow cytometry measures light scatter and fluorescence of single cells or particles in a stream.

The target of assay [10] is Cyclin-G-associated kinase (Homo sapiens, UniProt O14976). The assay is described as follows: Binding affinity to GAK (unknown origin) assessed as dissociation constant by Ambit kinase binding assay.
For assay [11], the system named is U2OS. The assay is described as follows: Reversal of s-trityl cysteine-induced mitotic arrest in human U2OS cells assessed as Ser10 phosphorylated Histone H3-positive 4c population at 5 uM incubated for 16 hrs by flow cytometry (reference value: 50 %). The class given is functional.
Assay [12] has as its target Serine/threonine-protein kinase PLK3 (Homo sapiens, UniProt Q9H4B4). The assay is described as follows: Binding affinity to PLK3 (unknown origin) assessed as dissociation constant by Ambit kinase binding assay.
The test system of assay [13] is U2OS. The assay is described as follows: Reversal of nocodazole-induced mitotic arrest in human U2OS cells assessed as decrease in cyclin B level at 0.3 to 10 uM incubated for 4 hrs by immunoblot analysis. Format: functional, cell-based. The note with it: dose 0.3-10 µM.
Assay [14] concerns the target Serine/threonine-protein kinase PLK1 (Homo sapiens, UniProt P53350). The assay is described as follows: Binding affinity to PLK1 (unknown origin) assessed as dissociation constant by Ambit kinase binding assay.
Assay [15] has as its target Serine/threonine-protein kinase 33 (Homo sapiens, UniProt Q9BYT3). The assay is described as follows: Binding affinity to STK33 (unknown origin) assessed as dissociation constant by Ambit kinase binding assay.
Assay [16] has as its target Protein-tyrosine kinase 2-beta (Homo sapiens, UniProt Q14289). The assay is described as follows: Inhibition of PTK2B (unknown origin) assessed as residual enzyme activity at 10 uM by Ambit kinase binding assay relative to control.
The target in assay [17] is T2, Cyclin-G-associated kinase (Homo sapiens) (UniProt O14976).
T2 sequence (whole entry): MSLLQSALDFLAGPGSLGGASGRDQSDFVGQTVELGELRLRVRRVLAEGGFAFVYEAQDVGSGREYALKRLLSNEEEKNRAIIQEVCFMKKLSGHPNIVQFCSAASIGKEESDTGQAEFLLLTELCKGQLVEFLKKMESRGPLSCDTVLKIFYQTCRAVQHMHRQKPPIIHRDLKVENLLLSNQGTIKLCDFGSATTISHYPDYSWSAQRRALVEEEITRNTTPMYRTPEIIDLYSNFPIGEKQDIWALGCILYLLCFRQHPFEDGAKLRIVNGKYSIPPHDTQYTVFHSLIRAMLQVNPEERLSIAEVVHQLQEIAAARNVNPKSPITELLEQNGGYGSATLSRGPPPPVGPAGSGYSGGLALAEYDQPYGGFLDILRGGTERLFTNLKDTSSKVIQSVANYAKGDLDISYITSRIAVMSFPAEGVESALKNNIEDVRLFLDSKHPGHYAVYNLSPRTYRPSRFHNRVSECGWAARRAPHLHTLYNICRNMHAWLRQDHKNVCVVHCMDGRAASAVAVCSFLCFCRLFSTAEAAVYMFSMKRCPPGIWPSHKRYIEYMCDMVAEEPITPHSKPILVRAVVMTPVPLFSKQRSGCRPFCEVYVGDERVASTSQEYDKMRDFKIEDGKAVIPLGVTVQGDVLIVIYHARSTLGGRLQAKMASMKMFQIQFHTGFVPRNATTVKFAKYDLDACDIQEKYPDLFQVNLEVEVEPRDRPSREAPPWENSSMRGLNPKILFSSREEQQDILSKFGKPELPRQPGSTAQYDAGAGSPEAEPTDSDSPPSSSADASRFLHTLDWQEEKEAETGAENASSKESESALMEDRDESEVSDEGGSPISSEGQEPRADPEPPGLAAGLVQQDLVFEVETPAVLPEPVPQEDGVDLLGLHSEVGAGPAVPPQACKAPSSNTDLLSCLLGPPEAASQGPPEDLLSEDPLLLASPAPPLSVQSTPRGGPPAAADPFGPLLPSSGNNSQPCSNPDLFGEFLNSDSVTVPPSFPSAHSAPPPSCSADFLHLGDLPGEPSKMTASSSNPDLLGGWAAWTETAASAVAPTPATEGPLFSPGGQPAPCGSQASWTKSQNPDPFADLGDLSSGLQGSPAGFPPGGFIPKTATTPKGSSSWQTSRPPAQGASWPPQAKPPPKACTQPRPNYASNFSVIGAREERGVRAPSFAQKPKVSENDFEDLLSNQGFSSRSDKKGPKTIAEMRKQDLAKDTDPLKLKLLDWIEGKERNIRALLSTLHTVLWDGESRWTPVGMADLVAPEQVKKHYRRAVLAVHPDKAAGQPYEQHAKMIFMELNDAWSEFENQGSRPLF
The assay is described as follows: Inhibition of GAK (unknown origin) assessed as residual enzyme activity at 10 uM by Ambit kinase binding assay relative to control.

In assay [18] the test system is UTRM10. The assay is described as follows: Upregulation of phosphorylated histone H3 level in UTRM10 cells (unknown origin) upto 10 uM by immunoblot analysis. Format: functional, cell-based.
Assay [19] concerns U2OS. The assay is described as follows: Reversal of nocodazole-induced mitotic arrest in human U2OS cells assessed as decrease in cyclin B level at 10 uM incubated for 4 hrs in presence of MG132 by immunoblot analysis. The class given is functional, cell-based.

Chain of Serine/threonine-protein kinase PLK1 (P53350 whole entry): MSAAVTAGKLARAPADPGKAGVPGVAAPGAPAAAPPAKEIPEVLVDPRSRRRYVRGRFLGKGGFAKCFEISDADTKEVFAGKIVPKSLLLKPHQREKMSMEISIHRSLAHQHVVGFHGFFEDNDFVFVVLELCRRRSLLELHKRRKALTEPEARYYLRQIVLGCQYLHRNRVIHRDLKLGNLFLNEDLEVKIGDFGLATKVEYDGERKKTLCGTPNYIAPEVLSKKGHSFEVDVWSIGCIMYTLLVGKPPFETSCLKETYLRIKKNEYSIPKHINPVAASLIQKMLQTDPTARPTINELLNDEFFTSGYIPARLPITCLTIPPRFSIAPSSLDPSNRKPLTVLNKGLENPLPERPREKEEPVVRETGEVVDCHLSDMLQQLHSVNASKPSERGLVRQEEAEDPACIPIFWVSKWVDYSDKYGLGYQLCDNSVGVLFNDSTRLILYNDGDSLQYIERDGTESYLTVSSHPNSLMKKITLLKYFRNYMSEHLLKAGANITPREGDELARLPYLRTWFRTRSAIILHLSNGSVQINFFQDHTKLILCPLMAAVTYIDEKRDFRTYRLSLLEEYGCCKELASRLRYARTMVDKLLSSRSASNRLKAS
Chain of Serine/threonine-protein kinase 33 (Q9BYT3 whole entry): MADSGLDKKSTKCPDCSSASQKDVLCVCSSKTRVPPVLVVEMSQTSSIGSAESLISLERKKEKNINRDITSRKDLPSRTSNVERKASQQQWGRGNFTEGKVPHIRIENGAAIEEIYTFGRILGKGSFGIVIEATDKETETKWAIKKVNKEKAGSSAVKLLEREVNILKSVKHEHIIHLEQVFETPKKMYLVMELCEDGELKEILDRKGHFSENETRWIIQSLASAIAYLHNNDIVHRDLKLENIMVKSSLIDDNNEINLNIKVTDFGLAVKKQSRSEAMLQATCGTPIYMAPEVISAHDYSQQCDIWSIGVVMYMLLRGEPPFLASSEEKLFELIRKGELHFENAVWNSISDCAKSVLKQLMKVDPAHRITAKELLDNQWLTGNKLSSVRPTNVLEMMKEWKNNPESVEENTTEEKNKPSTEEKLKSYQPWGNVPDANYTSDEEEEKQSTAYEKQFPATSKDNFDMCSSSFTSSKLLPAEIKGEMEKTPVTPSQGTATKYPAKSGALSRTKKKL
Chain of Serine/threonine-protein kinase PLK3 (Q9H4B4 whole entry): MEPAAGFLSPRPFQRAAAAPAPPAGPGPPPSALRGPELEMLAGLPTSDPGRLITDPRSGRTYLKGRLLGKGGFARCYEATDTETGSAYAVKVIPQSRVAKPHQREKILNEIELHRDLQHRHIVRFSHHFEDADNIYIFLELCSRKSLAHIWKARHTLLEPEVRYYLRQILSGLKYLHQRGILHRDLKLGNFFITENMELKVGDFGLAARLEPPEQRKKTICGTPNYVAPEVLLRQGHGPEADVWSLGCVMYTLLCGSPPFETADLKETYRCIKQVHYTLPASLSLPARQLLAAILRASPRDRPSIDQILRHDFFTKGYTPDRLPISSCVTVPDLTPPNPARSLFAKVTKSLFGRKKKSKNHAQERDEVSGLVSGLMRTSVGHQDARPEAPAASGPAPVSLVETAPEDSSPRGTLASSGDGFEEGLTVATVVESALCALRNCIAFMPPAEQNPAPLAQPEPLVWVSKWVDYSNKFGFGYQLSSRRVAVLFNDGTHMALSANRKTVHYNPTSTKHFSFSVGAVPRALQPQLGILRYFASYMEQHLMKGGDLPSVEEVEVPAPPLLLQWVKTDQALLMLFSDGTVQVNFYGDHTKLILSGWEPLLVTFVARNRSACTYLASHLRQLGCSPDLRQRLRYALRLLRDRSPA
Chain of Protein-tyrosine kinase 2-beta (Q14289 whole entry, looked up): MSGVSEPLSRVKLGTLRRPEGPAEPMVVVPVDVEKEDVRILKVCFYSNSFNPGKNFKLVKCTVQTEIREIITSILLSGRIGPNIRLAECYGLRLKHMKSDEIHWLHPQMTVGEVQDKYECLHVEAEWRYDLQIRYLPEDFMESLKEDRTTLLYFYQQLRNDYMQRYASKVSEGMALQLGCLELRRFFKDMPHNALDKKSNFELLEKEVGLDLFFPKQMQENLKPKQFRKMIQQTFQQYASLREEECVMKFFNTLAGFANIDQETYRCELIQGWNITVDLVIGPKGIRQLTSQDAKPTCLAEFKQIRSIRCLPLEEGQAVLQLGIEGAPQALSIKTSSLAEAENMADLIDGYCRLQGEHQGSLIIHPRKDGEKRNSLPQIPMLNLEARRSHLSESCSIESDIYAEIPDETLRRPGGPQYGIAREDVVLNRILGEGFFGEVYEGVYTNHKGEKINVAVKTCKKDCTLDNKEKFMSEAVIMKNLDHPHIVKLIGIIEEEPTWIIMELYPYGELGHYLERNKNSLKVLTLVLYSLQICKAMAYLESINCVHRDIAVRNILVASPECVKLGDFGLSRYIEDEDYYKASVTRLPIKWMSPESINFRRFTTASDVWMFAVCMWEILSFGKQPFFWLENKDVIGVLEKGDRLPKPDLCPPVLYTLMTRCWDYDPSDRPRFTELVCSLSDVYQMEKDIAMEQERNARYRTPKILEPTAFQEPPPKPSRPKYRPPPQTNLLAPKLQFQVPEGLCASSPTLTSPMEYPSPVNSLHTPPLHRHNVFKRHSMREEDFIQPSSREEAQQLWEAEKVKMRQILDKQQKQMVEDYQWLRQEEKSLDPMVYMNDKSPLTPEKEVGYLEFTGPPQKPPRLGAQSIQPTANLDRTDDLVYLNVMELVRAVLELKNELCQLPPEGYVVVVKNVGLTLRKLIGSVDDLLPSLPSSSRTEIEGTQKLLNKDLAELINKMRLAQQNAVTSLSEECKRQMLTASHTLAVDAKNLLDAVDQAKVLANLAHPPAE
Chain of Receptor-type tyrosine-protein kinase FLT3 (Homo sapiens) (P36888 whole entry): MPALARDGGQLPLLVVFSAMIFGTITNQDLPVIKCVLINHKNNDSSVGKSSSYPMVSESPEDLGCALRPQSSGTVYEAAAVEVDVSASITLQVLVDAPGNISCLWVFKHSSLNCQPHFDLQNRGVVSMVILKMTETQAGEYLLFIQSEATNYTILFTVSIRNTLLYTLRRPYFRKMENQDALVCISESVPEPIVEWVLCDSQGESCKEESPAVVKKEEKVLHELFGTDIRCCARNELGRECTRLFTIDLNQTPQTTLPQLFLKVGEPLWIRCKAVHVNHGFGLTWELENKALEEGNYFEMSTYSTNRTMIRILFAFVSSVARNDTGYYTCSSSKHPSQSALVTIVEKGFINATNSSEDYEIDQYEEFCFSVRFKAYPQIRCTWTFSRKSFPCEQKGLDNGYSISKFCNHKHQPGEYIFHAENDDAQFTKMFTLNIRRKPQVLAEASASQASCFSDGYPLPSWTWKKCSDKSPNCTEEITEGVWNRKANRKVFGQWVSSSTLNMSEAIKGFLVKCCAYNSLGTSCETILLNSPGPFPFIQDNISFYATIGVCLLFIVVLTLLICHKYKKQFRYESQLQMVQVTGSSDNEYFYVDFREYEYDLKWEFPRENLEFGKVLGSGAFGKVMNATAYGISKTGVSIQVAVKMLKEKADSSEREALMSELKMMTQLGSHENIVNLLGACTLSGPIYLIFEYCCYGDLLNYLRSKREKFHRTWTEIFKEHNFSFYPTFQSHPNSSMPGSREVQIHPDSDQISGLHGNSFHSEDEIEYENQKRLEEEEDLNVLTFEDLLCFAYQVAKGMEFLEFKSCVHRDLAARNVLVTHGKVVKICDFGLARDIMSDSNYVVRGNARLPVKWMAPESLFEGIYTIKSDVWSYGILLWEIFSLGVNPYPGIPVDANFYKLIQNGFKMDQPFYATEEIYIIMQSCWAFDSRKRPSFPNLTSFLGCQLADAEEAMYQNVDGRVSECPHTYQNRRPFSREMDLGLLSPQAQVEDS

On to `Cc1cc(Nc2cc(N3CCN(C)CC3)nc(Sc3ccc(NC(=O)C4CC4)cc3)n2)n[nH]1`, for which the result with UTRM10 [1] was Active.

For the compound `C[C@H]1c2cccc(O)c2C(=O)C2=C(O)[C@]3(O)C(=O)C(C(N)=O)=C(O)[C@@H](N(C)C)[C@@H]3[C@@H](O)[C@@H]21` [DOXYCYCLINE ANHYDROUS], the Activity in assay [2] turned out to be 80%. The “fold change (FC)” value in the assay with U2OS [3] came out at 2. The outcome in assay [4] and in assay [6] was Active. The result with UTRM10 [5] was inactive.

`CCOc1cc(N2CCC(O)CC2)ccc1Nc1ncc2c(n1)N(C1CCCC1)CCC(=O)N2C`: the Kd is 3100 nM in [7]; 140 nM in [10]; 1600 nM in [12]; 61 nM in assay [14]; 5000 nM in [15]. Besides, the Activity in [8] amounted to 0%; with U2OS [9], 4%; in the assay on U2OS [11] it was 14%; in assay [16], 24%; in assay [17], 2%. Further, the outcome in the assay on U2OS [13] and in the assay with UTRM10 [18] was Active. The result with U2OS [19] was inactive.
